From paper PMC4681580 (Journal of immunology (Baltimore, Md. : 1950), 2015)
No end group written: not given here.

How the values were obtained:
rTAP1/TAP2a(E218M) = target: T1, rTAP1/TAP2a(E218M) (Rattus norvegicus, UniProt P36370+P36372, E218M); assay: Peptide transport assay, E218M mutant; assay type: biochemical; settings: FITC-labeled peptide 1 μM, 37 °C, 5 min, with or without 5 mM ATP
T1 sequence (P36370 1-725): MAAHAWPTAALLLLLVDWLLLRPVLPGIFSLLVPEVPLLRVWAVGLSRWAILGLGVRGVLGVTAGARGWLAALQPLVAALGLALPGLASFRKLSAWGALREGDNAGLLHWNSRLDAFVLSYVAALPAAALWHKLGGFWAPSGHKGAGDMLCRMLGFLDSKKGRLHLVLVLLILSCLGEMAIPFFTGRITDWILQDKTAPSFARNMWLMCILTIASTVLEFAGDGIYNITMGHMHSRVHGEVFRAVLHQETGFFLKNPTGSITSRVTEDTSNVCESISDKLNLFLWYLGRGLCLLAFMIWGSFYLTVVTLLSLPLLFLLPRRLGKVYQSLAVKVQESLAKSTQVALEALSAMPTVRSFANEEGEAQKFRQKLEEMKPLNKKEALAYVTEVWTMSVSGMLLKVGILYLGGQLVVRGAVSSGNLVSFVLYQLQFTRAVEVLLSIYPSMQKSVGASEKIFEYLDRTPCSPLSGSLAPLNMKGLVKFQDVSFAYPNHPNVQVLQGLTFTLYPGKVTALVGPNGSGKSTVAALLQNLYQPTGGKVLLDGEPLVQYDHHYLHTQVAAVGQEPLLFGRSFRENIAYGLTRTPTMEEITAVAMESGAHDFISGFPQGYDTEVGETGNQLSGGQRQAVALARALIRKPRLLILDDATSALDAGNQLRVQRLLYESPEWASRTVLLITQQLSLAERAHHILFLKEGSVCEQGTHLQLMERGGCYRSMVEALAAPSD
T1 sequence (P36372 1-703 E218M): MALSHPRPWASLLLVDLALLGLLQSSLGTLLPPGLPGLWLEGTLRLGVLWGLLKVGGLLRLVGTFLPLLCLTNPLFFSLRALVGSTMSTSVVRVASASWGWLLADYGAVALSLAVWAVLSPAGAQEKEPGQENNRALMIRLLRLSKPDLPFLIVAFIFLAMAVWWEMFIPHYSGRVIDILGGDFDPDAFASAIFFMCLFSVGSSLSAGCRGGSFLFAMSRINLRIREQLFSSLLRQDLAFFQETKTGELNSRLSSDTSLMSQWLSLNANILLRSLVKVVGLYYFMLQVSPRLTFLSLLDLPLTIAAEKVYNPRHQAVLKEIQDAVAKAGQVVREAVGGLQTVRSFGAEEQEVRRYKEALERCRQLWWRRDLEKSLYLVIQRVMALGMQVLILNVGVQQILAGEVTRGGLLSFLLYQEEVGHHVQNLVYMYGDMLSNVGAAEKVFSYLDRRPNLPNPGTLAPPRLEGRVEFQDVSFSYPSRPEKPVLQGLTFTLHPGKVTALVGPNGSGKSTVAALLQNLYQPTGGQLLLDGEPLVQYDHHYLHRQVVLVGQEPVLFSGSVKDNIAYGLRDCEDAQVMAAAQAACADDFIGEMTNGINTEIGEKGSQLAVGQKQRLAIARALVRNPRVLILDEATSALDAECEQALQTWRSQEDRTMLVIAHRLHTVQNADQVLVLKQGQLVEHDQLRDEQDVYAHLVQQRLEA
Method in brief: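 Sf21 cells were grown to confluence and infected with baculoviruses (MOI 5–20) expressing His-tagged rTAP1 and Flag-tagged rTAP2 variants; microsomes were made after 72 h. Lysis was in 1% NP40, and glycosylated peptide was recovered on Con A-Sepharose. Fluorescence was read in triplicate to give +ATP/−ATP ratios, normalized to wild type (100%) and TAP-free microsomes (0%). Paired two-tailed t-tests were applied.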

rTAP1/TAP2a (wild type) = target: T2, rTAP1/TAP2a (wild type) (Rattus norvegicus, UniProt P36370+P36372); assay: Competitive inhibition of TC6R crosslinking, wild type TAP; assay type: binding
T2 sequence (P36370 1-725): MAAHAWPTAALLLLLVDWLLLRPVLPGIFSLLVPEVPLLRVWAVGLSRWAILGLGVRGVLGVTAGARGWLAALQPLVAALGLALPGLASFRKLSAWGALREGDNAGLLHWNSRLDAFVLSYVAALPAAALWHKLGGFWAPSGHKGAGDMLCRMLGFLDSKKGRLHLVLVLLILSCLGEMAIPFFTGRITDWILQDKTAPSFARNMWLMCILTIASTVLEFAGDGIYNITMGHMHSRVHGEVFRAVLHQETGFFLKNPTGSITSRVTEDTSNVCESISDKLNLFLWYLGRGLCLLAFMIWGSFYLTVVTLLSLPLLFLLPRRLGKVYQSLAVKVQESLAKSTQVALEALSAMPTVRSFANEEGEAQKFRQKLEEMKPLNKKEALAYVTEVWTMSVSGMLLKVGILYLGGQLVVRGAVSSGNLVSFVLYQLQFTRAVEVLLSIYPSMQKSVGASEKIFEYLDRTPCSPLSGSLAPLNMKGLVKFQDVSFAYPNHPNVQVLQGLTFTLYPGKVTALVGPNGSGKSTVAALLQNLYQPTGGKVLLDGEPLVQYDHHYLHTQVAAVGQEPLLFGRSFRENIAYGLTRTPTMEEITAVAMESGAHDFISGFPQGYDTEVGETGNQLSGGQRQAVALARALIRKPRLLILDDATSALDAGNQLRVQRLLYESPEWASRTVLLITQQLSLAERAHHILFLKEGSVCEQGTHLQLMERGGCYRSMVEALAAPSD
T2 sequence (P36372 1-703): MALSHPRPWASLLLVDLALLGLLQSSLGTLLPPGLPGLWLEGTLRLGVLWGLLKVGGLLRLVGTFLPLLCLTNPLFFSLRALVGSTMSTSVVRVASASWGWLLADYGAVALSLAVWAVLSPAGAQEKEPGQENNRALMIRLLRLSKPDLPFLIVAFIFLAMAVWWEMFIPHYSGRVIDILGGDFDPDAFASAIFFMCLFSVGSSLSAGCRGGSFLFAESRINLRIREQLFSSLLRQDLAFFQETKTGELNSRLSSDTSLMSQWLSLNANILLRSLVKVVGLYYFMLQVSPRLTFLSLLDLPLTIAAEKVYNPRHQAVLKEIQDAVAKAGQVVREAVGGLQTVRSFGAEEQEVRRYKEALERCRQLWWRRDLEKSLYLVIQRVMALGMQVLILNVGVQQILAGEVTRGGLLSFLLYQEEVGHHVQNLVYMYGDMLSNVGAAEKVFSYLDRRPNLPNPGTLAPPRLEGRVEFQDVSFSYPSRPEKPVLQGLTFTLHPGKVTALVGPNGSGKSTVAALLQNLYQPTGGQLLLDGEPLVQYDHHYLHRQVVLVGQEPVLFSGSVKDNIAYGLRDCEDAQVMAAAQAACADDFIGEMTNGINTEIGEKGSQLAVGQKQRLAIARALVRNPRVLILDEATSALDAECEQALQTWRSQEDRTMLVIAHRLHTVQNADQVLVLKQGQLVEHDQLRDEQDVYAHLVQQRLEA
Method in brief: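 Rat TAP1/TAP2a expressed in baculovirus-infected Sf21 microsomes. Microsomes were incubated with 1 μM FITC-lysine peptide with Cys at position 6, plus unlabeled competitor peptide, on ice for 10 min in PBS pH 7.4. BMOE was added (0.2 mM final) for 10 min at room temperature and quenched with 10 mM DTT. Products were resolved by SDS-PAGE and fluorescence imaged at 520 nm.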

Substance	effect of mutation on transport efficiency versus wild type (rTAP1/TAP2a(E218M))	IC50 (rTAP1/TAP2a (wild type)) [nM]
TVDNK*TAYV	did not significantly affect	
RYWANATKSR [RR]		300
